Source: ChEMBL document CHEMBL1131231, “New azole antifungals. 2. Synthesis and antifungal activity of heterocyclecarboxamide derivatives of 3-amino-2-aryl-1-azolyl-2-butanol” (1998)
Values after ≈ are worked out from the molar mass of the structure shown.

How the values were obtained:
Format in all cases: functional
[1] = The compound was tested in vitro for antifungal activity against 10 yeasts.
Outline: (§1)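 Agar dilution on Kimmig's agar with 0.5% glycerol; ATCC or clinical isolates, inocula at 10⁵ cfu/mL. Drugs from 800 μg/mL stock in 50% ethanol, 2-fold serial dilutions 80 to 0.03 μg/mL in plates. Incubated 25 °C, 48 h for yeasts, 120 h for filamentous fungi. Value is geometric mean of MICs (μg/mL); >80 taken as 160, ≤0.03 as 0.03.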

[2] = tested on: Candida albicans; test: In vivo antifungal activity against murine candidosis model after peroral administration with 0.5 mg/kg at various time intervals. (percent protection for 100% mortality with untreated group); conditions: route oral
Outline: (§2)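 Male mice, groups of 10, infected iv with 0.2 mL Candida albicans at (2–8) × 10⁷ cfu/mL. Oral suspension in 1% Tween + 0.2% carboxymethylcellulose in water, given 1, 4 and 24 h post-infection; vehicle controls and a fluconazole group at the same dose. Survival scored on days 1, 2, 3, 5, 7, 9, reported as % surviving on the day untreated, or fluconazole-treated, mortality reached 100%.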

[3] = tested on: Candida albicans; test: In vivo antifungal activity against murine candidosis model after peroral administration with 0.5 mg/kg at various time intervals. (percent protection for 100% mortality with fluconazole-treated group.); conditions: route oral; outline: as §2
[4] = The compound was tested in vitro for antifungal activity against 6 filamentous fungi.; outline: as §1

Structure (SMILES) | MIC [1] [µg/mL] | Protection [2] [%] | Protection [3] [%] | MIC [4] [µg/mL]
C[C@@H](NC(=O)c1ccc(-c2cc(C(F)(F)F)nn2C)s1)[C@](O)(Cn1cncn1)c1ccc(F)cc1F | 2.3 (≈ 4.37 µM) | 10 | 0 | 28 (≈ 53.2 µM)
C[C@@H](NC(=O)c1scc(S(=O)(=O)c2ccc(Cl)cc2)c1N)[C@](O)(Cn1cncn1)c1ccc(F)cc1F | 1 (≈ 1.76 µM) | 20 | 0 | 10 (≈ 17.6 µM)
Cc1nc(Oc2ccc(Cl)cc2)sc1C(=O)N[C@H](C)[C@](O)(Cn1cncn1)c1ccc(F)cc1F | 1.5 (≈ 2.88 µM) | 10 | 0 | 4 (≈ 7.69 µM)
C[C@@H](NC(=O)c1cnn(-c2ccc(C(F)(F)F)cc2)c1N)[C@](O)(Cn1cncn1)c1ccc(F)cc1F | 3.3 (≈ 6.33 µM) | – | – | 28 (≈ 53.7 µM)
Cc1nc(-c2ccc(C#N)cc2)sc1C(=O)N[C@H](C)[C@](O)(Cn1ccnc1)c1ccc(F)cc1F | 10 (≈ 20.3 µM) | 70 | 0 | 45 (≈ 91.2 µM)
Cc1nc(-c2ccc(OC(F)(F)F)cc2)sc1C(=O)N[C@H](C)[C@](O)(Cn1cncn1)c1ccc(F)cc1F | 1.3 (≈ 2.35 µM) | 100 | 100 | 1.6 (≈ 2.89 µM)
C[C@@H](NC(=O)c1noc(-c2ccc(Cl)cc2)n1)[C@](O)(Cn1cncn1)c1ccc(F)cc1F | 2.1 (≈ 4.42 µM) | 100 | 10 | 32 (≈ 67.4 µM)
Cc1nc(Br)sc1C(=O)N[C@H](C)[C@](O)(Cn1cncn1)c1ccc(F)cc1F | 4.6 (≈ 9.74 µM) | – | – | 32 (≈ 67.8 µM)
Cc1nc(C)c(C(=O)N[C@H](C)[C@](O)(Cn2cncn2)c2ccc(F)cc2F)s1 | 19 (≈ 46.6 µM) | 0 | 0 | > 80
CCCS(=O)(=O)c1csc(C(=O)N[C@H](C)[C@](O)(Cn2cncn2)c2ccc(F)cc2F)c1N | 4.4 (≈ 8.81 µM) | – | – | 23 (≈ 46 µM)
Cc1cc(-c2ccc(Cl)cc2)sc1C(=O)N[C@H](C)[C@](O)(Cn1cncn1)c1ccc(F)cc1F | 0.3 (≈ 0.596 µM) | 100 | 20 | 0.7 (≈ 1.39 µM)
C[C@@H](NC(=O)c1nsc(-c2ccc(Cl)cc2)n1)[C@](O)(Cn1cncn1)c1ccc(F)cc1F | 1.4 (≈ 2.85 µM) | 80 | 10 | > 80
Cc1c(C(=O)N[C@H](C)[C@](O)(Cn2cncn2)c2ccc(F)cc2F)cnn1C | > 80 | – | – | > 80
C[C@@H](NC(=O)c1sc(-c2ccc(Cl)cc2)cc1N)[C@](O)(Cn1cncn1)c1ccc(F)cc1F | 0.6 (≈ 1.19 µM) | 0 | 0 | 22 (≈ 43.7 µM)
Cc1nc(-c2ccc(C(N)=O)cc2)sc1C(=O)N[C@H](C)[C@](O)(Cn1cncn1)c1ccc(F)cc1F | 20 (≈ 39 µM) | 0 | 0 | > 80
C[C@@H](NC(=O)c1nc(-c2ccc(Cl)cc2)ns1)[C@](O)(Cn1cncn1)c1ccc(F)cc1F | 11 (≈ 22.4 µM) | 10 | 0 | > 80
C[C@@H](NC(=O)c1sc(-c2ccc(C(F)(F)F)cc2)nc1C(F)(F)F)[C@](O)(Cn1cncn1)c1ccc(F)cc1F | 1.6 (≈ 2.71 µM) | 90 | <20 | 17 (≈ 28.7 µM)
Cc1cc(-c2ccc(C#N)cc2)sc1C(=O)N[C@H](C)[C@](O)(Cn1cncn1)c1ccc(F)cc1F | 0.7 (≈ 1.42 µM) | 100 | 70 | 8.9 (≈ 18 µM)

Structure (SMILES) | MIC [1] [µg/mL] | Protection [2] [%] | Protection [3] [%] | MIC [4] [µg/mL]
C[C@@H](n1ncn(-c2ccc(OCC(F)(F)C(F)F)cc2)c1=O)[C@](O)(Cn1cncn1)c1ccc(F)cc1F | 2.6 (≈ 4.79 µM) | 100 | 100 | 8.9 (≈ 16.4 µM)
Cc1nc(-c2ccc(C#N)cc2)sc1C(=O)N[C@H](C)[C@](O)(Cn1cncn1)c1ccc(C(F)(F)F)cc1 | 2 (≈ 3.8 µM) | 0 | 0 | > 80
C[C@@H](NC(=O)c1cnc(-c2ccc(Cl)cc2)s1)[C@](O)(Cn1cncn1)c1ccc(F)cc1F | 0.7 (≈ 1.43 µM) | 100 | 100 | 6.3 (≈ 12.9 µM)
C[C@@H](NC(=O)c1ccc(C(F)(F)F)cc1)[C@](O)(Cn1cncn1)c1ccc(F)cc1F | 4.6 (≈ 10.4 µM) | 100 | 100 | 22 (≈ 50 µM)
C[C@@H](NC(=O)c1sc(-c2ccc(C#N)cc2)nc1C(F)(F)F)[C@](O)(Cn1cncn1)c1ccc(F)cc1F | 2.9 (≈ 5.29 µM) | 100 | <50 | 28 (≈ 51 µM)
Cc1oc(-c2ccc(Cl)cc2)cc1C(=O)N[C@H](C)[C@](O)(Cn1cncn1)c1ccc(F)cc1F | 0.9 (≈ 1.85 µM) | 100 | 0 | 10 (≈ 20.5 µM)
C[C@@H](NC(=O)c1ccn(-c2ccc(Cl)cc2)c1)[C@](O)(Cn1cncn1)c1ccc(F)cc1F | 1.2 (≈ 2.54 µM) | 0 | 0 | 17 (≈ 36 µM)
Cc1sc(-c2ccc(Cl)cc2)nc1C(=O)N[C@H](C)[C@](O)(Cn1cncn1)c1ccc(F)cc1F | > 80 | – | – | > 80
Cc1nc(-c2ccc(C(C)(C)C)cc2)sc1C(=O)N[C@H](C)[C@](O)(Cn1cncn1)c1ccc(F)cc1F | 2.1 (≈ 4 µM) | 0 | 0 | 8.9 (≈ 16.9 µM)
Cc1nc(-c2ccc(C(F)(F)F)cc2)sc1C(=O)N[C@H](C)[C@](O)(Cn1cncn1)c1ccc(F)cc1F | 0.9 (≈ 1.67 µM) | 100 | 100 | 2.2 (≈ 4.09 µM)
C[C@@H](NC(=O)c1cccc(-c2ccc(Cl)cc2)c1)[C@](O)(Cn1cncn1)c1ccc(F)cc1F | 0.3 (≈ 0.621 µM) | 40 | 0 | > 80
Cc1nc(-c2ccc(OCC(F)(F)C(F)F)cc2)sc1C(=O)N[C@H](C)[C@](O)(Cn1cncn1)c1ccc(F)cc1F | 1.3 (≈ 2.17 µM) | 100 | 0 | 2.2 (≈ 3.67 µM)
C[C@@H](NC(=O)c1ccc(-c2ccc(Cl)cc2)cc1)[C@](O)(Cn1cncn1)c1ccc(F)cc1F | 0.3 (≈ 0.621 µM) | 100 | 100 | 18 (≈ 37.3 µM)
C[C@@H](n1cnc2cc(-c3ccc(-n4ncnn4)cc3)sc2c1=O)[C@](O)(Cn1cncn1)c1ccc(F)cc1F | 1.9 (≈ 3.47 µM) | – | – | > 80
Cc1nc(-c2sc(-c3ccc(Cl)cc3)nc2C)sc1C(=O)N[C@H](C)[C@](O)(Cn1cncn1)c1ccc(F)cc1F | 1.8 (≈ 2.99 µM) | 10 | 0 | > 80
Cc1nc(-c2ccc(F)cc2)sc1C(=O)N[C@H](C)[C@](O)(Cn1cncn1)c1ccc(F)cc1F | 1.1 (≈ 2.26 µM) | 100 | 80 | 1.8 (≈ 3.69 µM)
Cc1nc(-c2ccc(C(=N)NO)cc2)sc1C(=O)N[C@H](C)[C@](O)(Cn1cncn1)c1ccc(F)cc1F | 12 (≈ 22.7 µM) | 0 | 0 | 80 (≈ 152 µM)
C[C@@H](NC(=O)c1sc(-c2ccc(Cl)cc2)nc1C(F)(F)F)[C@](O)(Cn1cncn1)c1ccc(F)cc1F | 2 (≈ 3.58 µM) | 100 | <70 | 8.9 (≈ 16 µM)
